# Source: PubChem
# Kir21 block – Kir2.1 (mouse) channel inhibition; P35561; HEK293-Kir2.1, FluxOR thallium flux fluorescence; stronger effect = lower value; B-score at 10 µM; 310,000 tested, 0.85% active; AID 1672;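 active means fluorescence ratio B-score at or below minus 3 SD of library scores, with starting-brightness B-score within 2 SD, cut at about -4.2 in these data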;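 further: channel flux triggered by added potassium and thallium sulfate stimulus; B-score of peak minus minimum fluorescence over baseline after thallium stimulus; more negative B-score means stronger Kir2.1 block with less thallium influx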
# Target sequence (P35561 whole entry, looked up): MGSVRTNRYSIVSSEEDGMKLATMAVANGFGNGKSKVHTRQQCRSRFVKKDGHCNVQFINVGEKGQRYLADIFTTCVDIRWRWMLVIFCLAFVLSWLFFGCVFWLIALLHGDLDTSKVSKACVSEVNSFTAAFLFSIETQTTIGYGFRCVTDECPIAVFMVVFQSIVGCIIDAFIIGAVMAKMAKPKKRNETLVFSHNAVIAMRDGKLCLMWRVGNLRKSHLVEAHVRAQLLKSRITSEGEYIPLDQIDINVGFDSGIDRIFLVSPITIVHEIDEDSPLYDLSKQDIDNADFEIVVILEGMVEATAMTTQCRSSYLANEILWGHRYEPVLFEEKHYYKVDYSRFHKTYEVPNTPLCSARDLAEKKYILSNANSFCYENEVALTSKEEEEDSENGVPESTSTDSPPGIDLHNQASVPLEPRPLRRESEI
# hERG rescue – shields human hERG channel from block by proarrhythmic agents; activation (rescue from dofetilide block), less the hit threshold, % at 10 µM; Q12809; CHO-hERG, FluxOR thallium flux, dofetilide IC70 present; 310,000 tested, 0.51% active;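 active means activation above the mean of controls blocked by dofetilide plus 5 SD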;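 further: thallium influx through hERG after potassium depolarization seen as dye fluorescence rise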
# KCNQ1 block – inhibitors of human KCNQ1 potassium channel | P51787 | B-score at 10 µM | CHO-K1 KCNQ1, FluxOR thallium flux fluorescence; stronger effect = higher value | 310,000 tested, 1.3% active;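 active means compounds whose thallium flux B-score, printed positive for inhibition, exceeds three library SD while starting fluorescence stays within three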;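 further: channel opened by potassium depolarization with thallium stimulus after 20 min compound exposure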
# KCNK3 block – human KCNK3 channel inhibition, primary screen; CHO-KCNK3 thallium flux, FluxOR fluorescence; stronger effect = lower value; O14649; B-score at 10 µM; 340,000 tested, 0.84% active;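 active means B-score under library mean minus 4 SD, starting fluorescence ratio at most library mean plus 5 SD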;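 further: more negative B-score means stronger inhibition of thallium flux through KCNK3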
# KCNQ1 pot – potentiators or activators of human KCNQ1 potassium channel; P51787; CHO-K1 KCNQ1, thallium flux FluxOR fluorescence; stronger effect = higher value; B-score at 10 µM; 310,000 tested, 0.35% active; AID 2648;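 active means fluorescence ratio B-score, a plate-corrected score, at least three library SD, with initial intensity B-score within 5 SD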
#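 Assay system: CHO-K1 cells stably expressing KCNQ1; Medium: assay buffer with matched DMSO; Also added: K+/Tl+ depolarizing stimulus; Dosing: single dose; Timing: dye 90 min, compound 20 min, room temperature; Measured by: kinetic FluxOR thallium fluorescence, 10-s 1-Hz baseline, 110-s post-stimulus read; Read-out: peak-minus-minimum fluorescence over initial fluorescence, negative-control normalized, B-scored.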
# KCNK9 inh – blocks the human KCNK9 two-pore domain potassium channel; Q9NPC2; HEK293 KCNK9, FluxOR thallium flux fluorescence; stronger effect = lower value; B-score at 10 µM; 310,000 tested, 1.2% active; AID 488922;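 active means ratio B-score over 3 SD below the library mean, with starting fluorescence within 5 SD of its mean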;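 further: negative B-score means less thallium flux so channel inhibition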
# KCNQ1 block val – reconfirmed blocker of the human KCNQ1 potassium channel. 1,600 tested, 93% active. KCNQ1 cell line, FluxOR thallium flux fluorescence. inhibition, % at 10 µM. shares compounds with KCNQ1 block;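 active means primary screen active, with duplicate mean exceeding buffer control mean plus 3 SD of buffer wells, cut at about 28% in these data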;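 further: 0% = buffer control ratio and 100% = XE991 inhibitor control ratio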
# CHO KCNQ1 ctr – counter-screen for KCNQ1 inhibitors: effect in parental CHO cells | shares compounds with KCNQ1 block | parental CHO-K1, FluxOR thallium flux fluorescence ratio; stronger effect = lower value; zero means no signal rise above baseline | fluorescence ratio (Tl flux) at 10 µM | 1,600 tested, 21% active;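 active means mean of duplicate thallium-flux fluorescence ratios in parental host cells more than 5 SD below the buffer control mean, cut at about 0.38 in these data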;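 further: ratio is peak minus minimum fluorescence divided by baseline fluorescence; actives read low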
# KCNQ1 APC inh – human KCNQ1 inhibition validated by electrophysiology; shares compounds with KCNQ1 block; KCNQ1-CHO cells, automated patch clamp current; calls only at 10 µM; 490 tested, 20% active;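 active means KCNQ1 current drop exceeding 3 SD of negative control wells, seen in both duplicate runs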;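 further: steady state current during a 2 s step from -80 to +40 mV; negative values mean current inhibition and positive values mean potentiation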
# KCNQ2 spec – selectivity of KCNQ1 inhibitors: inhibition of rat KCNQ2 channel. AID 651746. KCNQ2 cells, FluxOR thallium flux fluorescence. inhibition, % at 10 µM. shares compounds with KCNQ1 block. 1,600 tested, 71% active;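 active means mean percent inhibition of the KCNQ2 thallium signal more than 5 SD above the buffer-only control wells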;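 further: KCNQ2 expressed in CHO cells; 0% = buffer control wells and 100% = XE-991 inhibitor control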
# KCNQ1 KCNE1 spec – KCNQ1 inhibitor that also blocks human KCNQ1/KCNE1 channel; shares compounds with KCNQ1 block; KCNQ1/KCNE1 cells, FluxOR thallium flux fluorescence; inhibition, % at 10 µM; 1,600 tested, 77% active; AID 652147;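 active means mean percent inhibition of duplicate wells above the buffer-only control mean plus 3 SD of those controls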;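 further: 0% = buffer only wells and 100% = XE-991 inhibitor control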
# KCNK9 inh conf – human KCNK9 inhibitor confirmation | shares compounds with KCNK9 inh | HEK293 KCNK9 cells, FluxOR thallium flux fluorescence | inhibition, % at 10 µM | 4,900 tested, 43% active;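 active means thallium signal inhibited by more than 5 SD of the compound-free buffer control wells, on both duplicate plates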;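 further: 0% = assay buffer control wells without compound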
# Kir21 sel – tests whether KCNK9 modulators also affect mouse Kir2.1; 4,900 tested, 4% active; shares compounds with KCNK9 inh; AID 492993; Kir2.1 cells, FluxOR thallium flux fluorescence; inhibition, % at 10 µM;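 active means thallium signal drop more than 5 SD beyond the mean of the no-compound control wells, seen in both duplicate plates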;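 further: signal is fluorescence rise after thallium addition divided by baseline fluorescence; plate controls were assay buffer only for no effect and full block by chlorpromazine control for full effect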
# KCNK9 uninduced – second counter-screen for KCNK9 modulators: effect in non-induced cells; inhibition, % at 10 µM; non-induced KCNK9-HEK293, FluxOR thallium flux; AID 492997; 4,900 tested, 40% active; shares compounds with KCNK9 inh;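 active means thallium signal drop beyond 5 SD of the untreated control mean, on both duplicate plates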;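 further: plate controls were buffer only IC0 wells for no effect and SID17386958 at its maximal inhibitory level for full effect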
# The depositor's hits bear a star; i = inactive; x = not tested or not shown. The list is not random: actives were taken first. Their share in the collection is about 3.8%.
SMILES,Kir21 block,hERG rescue,KCNQ1 block,KCNK3 block,KCNQ1 pot,KCNK9 inh,KCNQ1 block val,CHO KCNQ1 ctr,KCNQ2 spec,KCNQ1 KCNE1 spec,KCNK9 inh conf,Kir21 sel,KCNK9 uninduced,others
Cc1cc(C)c(S(=O)(=O)c2ccccc2C)c(SCC(C)C)n1,-0.12,-10.7,9*,i,i,-14.2*,115.0*,0.417,112.0%*,95.0%*,50.0%*,i,41.5%*,KCNQ1 APC inh=i
CCN(Cc1ccccc1)C(c1ccc(C)cc1)c1nnnn1C(C)(C)CC (stereo not given),0.01,-10.5,8*,i,i,-12.8*,111.5*,0.413,112.0%*,85.5%*,58.5%*,i,50.0%*,KCNQ1 APC inh=i
CCc1ccc(S(=O)(=O)NCCc2csc(-c3cccnc3)n2)s1,-2.37,-8.9,i,i,i,i,x,x,x,x,x,x,x,
Cc1cccc(/C=C/c2onc(C)c2S(=O)(=O)N2CCC(C(=O)N3CCC(C)CC3)CC2)c1,0.84,-8.0,6*,i,i,i,51.5*,0.44,i,56.5%*,i,i,i,
Clc1cccc(-c2cc3nc4c(c(N5CCN(c6cnccn6)CC5)n3n2)CCCC4)c1,1.95,-18.2,8*,-8.77*,i,-13.3*,100.0*,0.387,119.0%*,162.0%*,46.0%*,i,36.0%*,KCNQ1 APC inh=i
O=c1/c(=C/c2ccc(O)c([N+](=O)[O-])c2)sc2nc3ccccc3n12,x,x,x,i,x,x,x,x,x,x,x,x,x,
Cc1ccc(C)c(C(=O)CC2(O)C(=O)N(C)c3ccccc32)c1 (stereo not given),-1.19,-8.9,i,i,i,i,x,x,x,x,x,x,x,
C=CCN(C(=O)c1csnn1)C(C(=O)NC1CCCC1)c1cccs1 (stereo not given),1.78,-2.8,i,i,i,i,x,x,x,x,x,x,x,
Cc1cccc(-c2nc3c(c(SCC(=O)N4CCCC4)n2)COC(C)(C)C3)c1,0.05,-6.3,i,i,i,i,x,x,x,x,x,x,x,
Clc1ccc(C(c2nnnn2CCc2ccccc2)N2CCSCC2)cc1 (stereo not given),0.69,0.9,7*,i,i,-14.1*,116.0*,0.419,105.7%*,82.0%*,56.0%*,i,45.5%*,KCNQ1 APC inh=i
CCC(CC)NC(=O)Nc1ccc(F)c(Cl)c1,-0.4,-12.2,9*,i,i,-8.58*,44.5*,0.546,i,62.5%*,44.0%*,i,i,
N#Cc1c(N)nc2c(c1-c1ccc3c(c1)OCO3)CCc1ccccc1-2,0.84,-4.7,13*,i,i,-11*,119.5*,0.346*,109.3%*,181.0%*,31.0%*,i,30.0%*,
O=C(CSc1cccc[n+]1[O-])Nc1ccc(N2CCOCC2)cc1,0.5,-9.4,i,x,i,i,x,x,x,x,x,x,x,
